Data from ChEMBL document CHEMBL4007447, “Synthesis, biological evaluation and molecular docking study of N-(2-methoxyphenyl)-6-((4-nitrophenyl)sulfonyl)benzamide derivatives as potent HIV-1 Vif antagonists” (Eur J Med Chem, 2017).
≈ marks a conversion by molar mass, not a printed value. Calls of active or inactive are those of the source. No cut-off for these calls is given here.

system: not listed separately; assay: Cytotoxicity against human H9 cells assessed as reduction in cell viability after 7 days by MTT assay; type: cell-based; conditions: not given
In short: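 MTT viability assay. H9 at 4×10^4 cells/well or PHA-stimulated PBMCs at 5×10^5 cells/well were incubated with serially diluted compound at 37 °C, 5% CO2 for seven days before MTT read-out. CC50 was calculated; mean ± standard deviation of three separate experiments.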

SMILES	CC50 at 168 h [µM]
COc1ccccc1NC(=O)c1c(NC(=O)C(N)Cc2ccccc2)cccc1S(=O)(=O)c1ccc([N+](=O)[O-])cc1 (stereo not given)	216
COc1ccccc1NC(=O)c1cscc1Sc1ccc([N+](=O)[O-])cc1	518
COc1ccccc1NC(=O)c1c(N)cccc1Oc1ccc([N+](=O)[O-])cc1	202
COc1ccccc1NC(=O)c1cc(Cl)ccc1Sc1ccc([N+](=O)[O-])cc1	483
COc1ccccc1NC(=O)c1c(NCCN)cccc1S(=O)(=O)c1ccc([N+](=O)[O-])cc1	211
CNc1cccc(S(=O)(=O)c2ccc([N+](=O)[O-])cc2)c1C(=O)Nc1ccccc1OC	200
COc1ccccc1NC(=O)c1c(N(C)C)cccc1S(=O)(=O)c1ccc([N+](=O)[O-])cc1	439
COc1ccccc1NC(=O)c1c(NS(=O)(=O)c2ccc(C)cc2)cccc1Sc1ccc([N+](=O)[O-])cc1	364
CNc1ccc(Sc2ccc([N+](=O)[O-])cc2)c(C(=O)Nc2ccccc2OC)c1	302
COc1ccccc1NC(=O)c1c(Sc2ccc([N+](=O)[O-])cc2)cccc1N1CCNCC1	30.6
COc1ccccc1C(=O)Nc1nc(Cl)ncc1Sc1ccc([N+](=O)[O-])cc1	480
COc1ccccc1NC(=O)c1c(NCCO)cccc1S(=O)(=O)c1ccc([N+](=O)[O-])cc1	154
COc1ccccc1NC(=O)c1c(N)cccc1[S+]([O-])c1ccc([N+](=O)[O-])cc1 (stereo not given)	335
COc1ccccc1NC(=O)c1c(NCCO)cccc1Sc1ccc([N+](=O)[O-])cc1	265
COc1ccccc1NC(=O)c1c(N)cccc1Sc1ccc([N+](=O)[O-])cc1	387
COc1ccccc1NC(=O)c1sccc1Sc1ccc([N+](=O)[O-])cc1	472
COc1ccccc1NC(=O)c1cc(F)ccc1Sc1ccc([N+](=O)[O-])cc1	502
COc1ccccc1NC(=O)c1c(NCC(N)=O)cccc1Sc1ccc([N+](=O)[O-])cc1	35.5
COc1ccccc1NC(=O)c1cccnc1Sc1ccc([N+](=O)[O-])cc1	525
COc1ccccc1NC(=O)c1cc(N(C)C)ccc1Sc1ccc([N+](=O)[O-])cc1	182
COc1ccccc1NC(=O)c1cc(NC(C)=O)ccc1Sc1ccc([N+](=O)[O-])cc1	171

system: Human immunodeficiency virus 1; assay: Antiviral activity against HIV1 subtype B NL4-3 infected in human H9 cells assessed as reduction in p24 level after 7 days by ELISA; type: functional, cell-based; conditions: Human immunodeficiency virus 1, subtype B NL4-3, H9, 168 h
In short: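 H9 cells infected with NL4-3 at MOI 0.03 for 2 h, washed three times, then seeded at 4×10^4 cells/well with serially diluted compound. Incubated 7 days; supernatant p24 measured by in-house ELISA and EC50 calculated. Three separate experiments, mean ± standard deviation.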

SMILES	EC50 [µM]
COc1ccccc1NC(=O)c1c(NS(=O)(=O)c2ccccc2)cccc1Sc1ccc([N+](=O)[O-])cc1	187
COc1ccccc1NC(=O)c1c(NC(=O)C(N)Cc2ccccc2)cccc1S(=O)(=O)c1ccc([N+](=O)[O-])cc1 (stereo not given)	1.46
COc1ccccc1NC(=O)c1cscc1Sc1ccc([N+](=O)[O-])cc1	51.2
COc1ccccc1NC(=O)c1c(N)cccc1Oc1ccc([N+](=O)[O-])cc1	94.6
COc1ccccc1NC(=O)c1cc(Cl)ccc1Sc1ccc([N+](=O)[O-])cc1	18.3
COc1ccccc1NC(=O)c1c(NCCN)cccc1S(=O)(=O)c1ccc([N+](=O)[O-])cc1	214
CNc1cccc(S(=O)(=O)c2ccc([N+](=O)[O-])cc2)c1C(=O)Nc1ccccc1OC	278
COc1ccccc1NC(=O)c1c(NCCBr)cccc1Sc1ccc([N+](=O)[O-])cc1	221
COc1ccccc1NC(=O)c1c(NCCN)cccc1Sc1ccc([N+](=O)[O-])cc1	45.4
COc1ccccc1NC(=O)c1c(N(C)C)cccc1S(=O)(=O)c1ccc([N+](=O)[O-])cc1	226
COc1ccccc1NC(=O)c1c(NS(=O)(=O)c2ccccc2)cccc1S(=O)(=O)c1ccc([N+](=O)[O-])cc1	176
COc1ccccc1NC(=O)c1c(NS(=O)(=O)c2ccc(C)cc2)cccc1Sc1ccc([N+](=O)[O-])cc1	30.6
CNc1ccc(Sc2ccc([N+](=O)[O-])cc2)c(C(=O)Nc2ccccc2OC)c1	240
COc1ccccc1NC(=O)c1c(Sc2ccc([N+](=O)[O-])cc2)cccc1N1CCNCC1	8.24
COc1ccccc1NC(=O)c1c(Sc2ccc([N+](=O)[O-])cc2)cccc1N1CCOCC1	242
COc1ccccc1NC(=O)c1c(Sc2ccc([N+](=O)[O-])cc2)cccc1[N+](=O)[O-]	235

SMILES	EC50 [µM]
COc1ccccc1C(=O)Nc1nc(Cl)ncc1Sc1ccc([N+](=O)[O-])cc1	54.7
COc1ccccc1NC(=O)c1cc(C(F)(F)F)ccc1Sc1ccc([N+](=O)[O-])cc1	223
COc1ccccc1NC(=O)c1ccccc1Sc1ccc([N+](=O)[O-])cc1	263
COc1ccccc1NC(=O)c1c(NCCO)cccc1S(=O)(=O)c1ccc([N+](=O)[O-])cc1	216
COc1ccccc1NC(=O)c1cc(N)ccc1Sc1ccc([N+](=O)[O-])cc1	6.63
COc1ccccc1NC(=O)c1c(N)cccc1[S+]([O-])c1ccc([N+](=O)[O-])cc1 (stereo not given)	10.5
COc1ccccc1NC(=O)c1c(NCCO)cccc1Sc1ccc([N+](=O)[O-])cc1	43.6
COc1ccccc1NC(=O)c1c(N)cccc1Sc1ccc([N+](=O)[O-])cc1	1.87
COc1ccccc1NC(=O)c1sccc1Sc1ccc([N+](=O)[O-])cc1	62.2
COc1ccccc1NC(=O)c1c(NS(=O)(=O)c2ccc(C)cc2)cccc1S(=O)(=O)c1ccc([N+](=O)[O-])cc1	172
COc1ccccc1NC(=O)c1cc(F)ccc1Sc1ccc([N+](=O)[O-])cc1	249
COc1ccccc1NC(=O)c1c(NCC(N)=O)cccc1Sc1ccc([N+](=O)[O-])cc1	41.8
COc1ccccc1NC(=O)c1cccnc1Sc1ccc([N+](=O)[O-])cc1	147
COc1ccccc1NC(=O)c1cc(N(C)C)ccc1Sc1ccc([N+](=O)[O-])cc1	233
COc1ccccc1NC(=O)c1cc([N+](=O)[O-])ccc1Sc1ccc([N+](=O)[O-])cc1	235
COc1ccccc1NC(=O)c1cc(NC(C)=O)ccc1Sc1ccc([N+](=O)[O-])cc1	457

system: not listed separately; assay: Therapeutic index, ratio of CC50 for human H9 cells to EC50 for HIV1 subtype B NL4-3 infected in human H9 cells; conditions: not given
In short: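 Ratio of CC50 to EC50, both measured in H9 cells: MTT cytotoxicity over seven days, and p24 ELISA after 7 days of NL4-3 infection at MOI 0.03.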

SMILES	Ratio CC50/EC50
COc1ccccc1NC(=O)c1c(NC(=O)C(N)Cc2ccccc2)cccc1S(=O)(=O)c1ccc([N+](=O)[O-])cc1 (stereo not given)	148
COc1ccccc1NC(=O)c1cscc1Sc1ccc([N+](=O)[O-])cc1	10.1
COc1ccccc1NC(=O)c1c(N)cccc1Oc1ccc([N+](=O)[O-])cc1	2.14
COc1ccccc1NC(=O)c1cc(Cl)ccc1Sc1ccc([N+](=O)[O-])cc1	26.4
COc1ccccc1NC(=O)c1c(NCCN)cccc1S(=O)(=O)c1ccc([N+](=O)[O-])cc1	0.986
COc1ccccc1NC(=O)c1c(N(C)C)cccc1S(=O)(=O)c1ccc([N+](=O)[O-])cc1	1.94
COc1ccccc1NC(=O)c1c(NS(=O)(=O)c2ccc(C)cc2)cccc1Sc1ccc([N+](=O)[O-])cc1	11.9
CNc1ccc(Sc2ccc([N+](=O)[O-])cc2)c(C(=O)Nc2ccccc2OC)c1	1.26
COc1ccccc1NC(=O)c1c(Sc2ccc([N+](=O)[O-])cc2)cccc1N1CCNCC1	3.71
COc1ccccc1C(=O)Nc1nc(Cl)ncc1Sc1ccc([N+](=O)[O-])cc1	8.78
COc1ccccc1NC(=O)c1c(NCCO)cccc1S(=O)(=O)c1ccc([N+](=O)[O-])cc1	0.713
COc1ccccc1NC(=O)c1c(N)cccc1[S+]([O-])c1ccc([N+](=O)[O-])cc1 (stereo not given)	31.9
COc1ccccc1NC(=O)c1c(NCCO)cccc1Sc1ccc([N+](=O)[O-])cc1	6.08
COc1ccccc1NC(=O)c1c(N)cccc1Sc1ccc([N+](=O)[O-])cc1	207
COc1ccccc1NC(=O)c1sccc1Sc1ccc([N+](=O)[O-])cc1	7.59
COc1ccccc1NC(=O)c1cc(F)ccc1Sc1ccc([N+](=O)[O-])cc1	2.02
COc1ccccc1NC(=O)c1c(NCC(N)=O)cccc1Sc1ccc([N+](=O)[O-])cc1	0.849
COc1ccccc1NC(=O)c1cccnc1Sc1ccc([N+](=O)[O-])cc1	3.57
COc1ccccc1NC(=O)c1cc(N(C)C)ccc1Sc1ccc([N+](=O)[O-])cc1	0.781
COc1ccccc1NC(=O)c1cc(NC(C)=O)ccc1Sc1ccc([N+](=O)[O-])cc1	0.374

system: Human immunodeficiency virus 1; assay: Inhibition of HIV1 Vif expressed in TREX-hVif-15 cells co-expressing EYFP-N1-tagged human A3G assessed as reduction in Vif-mediated A3G degradation at 5 to 20 ug/ml after 48 hrs by flow cytometry; type: cell-based; conditions: not given
In short: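 TREX-hvif-15 cells, in which Vif is under Tet-On control, were plated at 2×10^5 cells/well and grown overnight. At about 80% confluence they were transfected with EYFP-N1-hA3G. After 6 h the cells were washed, and compounds at varied concentrations were added together with doxycycline to induce Vif. Cells were trypsin-harvested 48 h post-transfection, and EYFP-positive cells were measured by flow cytometry. The no-Vif condition was set to 100%.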

SMILES	inhibition
COc1ccccc1NC(=O)c1ccccc1Sc1ccc([N+](=O)[O-])cc1	Active

system: not listed separately; assay: Aqueous solubility in water after 24 to 72 hrs by HPLC based shake flask method; type: physicochemical; conditions: not given
In short: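 Equilibrium shake-flask solubility: excess compound placed in water, methanol, ethanol, acetonitrile, ethyl acetate or acetone and shaken 24-72 h at 25 °C. Filtered through 0.22 μm membrane, diluted, and quantified by HPLC on a C18 column with methanol/water 70/30 mobile phase and UV 251 nm. n=3, mean ± SD.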

SMILES	solubility thermodynamic [µg/mL]
COc1ccccc1NC(=O)c1c(NC(=O)C(N)Cc2ccccc2)cccc1S(=O)(=O)c1ccc([N+](=O)[O-])cc1 (stereo not given)	120 (≈ 209 µM)
